The source made the active and inactive calls.
Experiments:
E. coli GroEL/ES [1] = biological target: T1, E. coli GroEL/ES (Escherichia coli, UniProt P0A6F5); experiment: Inhibition of Escherichia coli GroEL expressed in Escherichia coliDH5alpha/Escherichia coli GroES expressed in Escherichia coli BL21 (DE3) assessed as reduction in GroEL/GroES-mediated denatured MDH refolding by measuring MDH enzyme activity using sodium mesoxalate as substrate after 20 to 40 mins by spectrometric analysis
In short: (§1)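 Coupled refolding assay: denatured rhodanese or MDH refolded by GroEL/ES (50 nM GroEL tetradecamer, 700 nM subunits), read-out via enzymatic activity of refolded substrate; counter-screened against native enzyme activity. IC₅₀ as back-calculated mean of log-transformed replicate values.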

[2] = Selectivity index, ratio of CC50 for human THLE3 cells to EC50 for multidrug resistant Staphylococcus aureus ATCC BAA-44; type: toxicity; conditions: read-out: Ratio CC50/EC50
[3] = Inhibition of refolded MDH (unknown origin) preincubated with Escherichia coli GroEL/GroES for 45 mins using sodium mesoxalate as substrate by spectrometric analysis; parameters: species or system Homo sapiens
In short: (§2)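 Chaperonin-mediated refolding of denatured MDH, coupled to MDH enzymatic activity as the reporter. Human HSP60/10 (HSP60 without its 26-residue mitochondrial signal peptide) or E. coli GroEL/ES was used, with GroEL tetradecamer at 50 nM (700 nM subunits) during the refolding cycle. IC50s from replicate dose-response curves were averaged as logs after ROUT outlier removal.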

HSP60/HSP10 = HSP60/HSP10 (Homo sapiens, UniProt P10809); experiment: Inhibition of human N-terminal octa-His-tagged HSP60 expressed in Escherichia coli Rosetta(DE3) pLysS/human HSP10 expressed in Escherichia coli Rosetta(DE3) assessed as reduction in HSP60/HSP10-mediated denatured MDH refolding by measuring MDH enzyme activity using sodium mesoxalate as substrate after 40 to 60 mins by spectrometric analysis; in short: as §2
Chain of HSP60/HSP10 (P10809 whole entry): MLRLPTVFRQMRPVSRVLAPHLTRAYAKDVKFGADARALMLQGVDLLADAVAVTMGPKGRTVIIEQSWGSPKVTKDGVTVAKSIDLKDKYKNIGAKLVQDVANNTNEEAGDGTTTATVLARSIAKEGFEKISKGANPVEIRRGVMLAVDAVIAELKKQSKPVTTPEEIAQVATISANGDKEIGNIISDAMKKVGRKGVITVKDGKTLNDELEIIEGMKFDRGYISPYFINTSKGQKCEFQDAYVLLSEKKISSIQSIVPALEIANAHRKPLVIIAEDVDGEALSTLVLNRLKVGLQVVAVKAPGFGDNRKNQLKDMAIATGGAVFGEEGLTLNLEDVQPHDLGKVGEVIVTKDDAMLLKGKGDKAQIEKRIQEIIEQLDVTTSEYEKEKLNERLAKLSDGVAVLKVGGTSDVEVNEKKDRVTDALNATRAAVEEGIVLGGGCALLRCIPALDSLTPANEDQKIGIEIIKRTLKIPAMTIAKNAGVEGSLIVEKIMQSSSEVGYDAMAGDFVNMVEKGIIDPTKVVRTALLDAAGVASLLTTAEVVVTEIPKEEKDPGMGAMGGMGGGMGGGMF
Chain of HSP60/HSP10 (P61604 whole entry, further chain): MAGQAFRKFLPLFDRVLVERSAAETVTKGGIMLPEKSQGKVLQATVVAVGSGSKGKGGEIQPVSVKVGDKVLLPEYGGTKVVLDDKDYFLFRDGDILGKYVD

E. coli GroEL/ES [4] = biological target: T1, E. coli GroEL/ES; experiment: Inhibition of Escherichia coli GroEL expressed in Escherichia coli DH5alpha/Escherichia coli GroES expressed in Escherichia coli BL21 (DE3) assessed as reduction in GroEL/GroES-mediated denatured rhodanese refolding by measuring rhodanese enzyme activity after 45 mins by spectrometric analysis; in short: as §1
Staphylococcus aureus [5] = experiment: Antibacterial activity against multidrug resistant Staphylococcus aureus ATCC BAA-44 after 6 to 8 hrs; type: functional, organism-based
[6] = Cytotoxicity against human THLE3 cells after 48 hrs by Alamar blue assay; type: cell-based
In short: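 THLE-3 cells, grown in BEBM with the BEGM kit and 10% FBS, were seeded at 1,500 cells/well and allowed 24 h at 37°C, 5% CO2. Compounds were then added at 100 µM to 46 nM final (3-fold steps, 0.1% DMSO) for 48 h. […] CC50 is the log-average of at least triplicate runs.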

[7] = biological target: T2, Thiosulfate sulfurtransferase (Homo sapiens, UniProt Q16762); experiment: Inhibition of refolded rhodanese (unknown origin) preincubated with Escherichia coli GroEL/GroES for 60 mins by measuring […] after 20 to 40 mins by spectrometric analysis
T2 sequence (Q16762 whole entry): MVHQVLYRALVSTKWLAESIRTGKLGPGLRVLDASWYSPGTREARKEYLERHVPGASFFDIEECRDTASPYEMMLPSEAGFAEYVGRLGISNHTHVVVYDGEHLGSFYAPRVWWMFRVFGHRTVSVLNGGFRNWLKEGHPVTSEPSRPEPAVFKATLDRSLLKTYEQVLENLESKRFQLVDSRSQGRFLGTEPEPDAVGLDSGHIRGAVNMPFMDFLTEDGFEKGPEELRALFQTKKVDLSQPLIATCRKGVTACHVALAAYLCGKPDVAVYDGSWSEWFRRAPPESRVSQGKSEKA

Enterobacter cloacae = experiment: Antibacterial activity against Enterobacter cloacae subsp. cloacae ATCC 13047 after 6 to 8 hrs; type: functional, organism-based
In short: (§3)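 Stagnant liquid-culture proliferation assay at 37°C in broth cation-adjusted with 25 mg/L Ca²⁺ and 12.5 mg/L Mg²⁺, with compounds stamped into the wells. […] OD600 turbidity was read at 6–8 h (K. pneumoniae, E. cloacae, P. aeruginosa) or 24 h (A. baumannii). EC50 came from non-linear regression, averaged in log form over replicates.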

Klebsiella pneumoniae = experiment: Antibacterial activity against Klebsiella pneumoniae ATCC 13883 after 6 to 8 hrs; type: functional, organism-based; in short: as §3
Pseudomonas aeruginosa = experiment: Antibacterial activity against Pseudomonas aeruginosa ATCC 10145 after 6 to 8 hrs; type: functional, organism-based; in short: as §3
Acinetobacter baumannii = experiment: Antibacterial activity against Acinetobacter baumannii ATCC 19606 after 24 hrs; type: functional, organism-based; conditions: for Activity: ATCC 19606 = CIP 70.34 = JCM 6841; in short: as §3
Staphylococcus aureus [8] = experiment: Antibacterial activity against multidrug resistant Staphylococcus aureus ATCC BAA-44 at >100 uM passaged for 12 days in fresh liquid media supplemented with compound; type: functional, organism-based
[9] = Binding affinity to Escherichia coli GroEL expressed in Escherichia coli DH5alpha by ITC assay
In short: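 ITC at 20°C: 400 µM GroEL (monomer) in syringe titrated into 50 µM compound in cell, matched buffer 20 mM HEPES pH 7.4, 50 mM KCl, 10 mM MgCl₂, 1% DMSO; 0.4 µL first injection discarded, then 2.0 µL injections at 3-min intervals, 600 rpm. Single-site fit gave Kd, n, ΔH, ΔS; five or six replicates.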

Staphylococcus aureus [10] = experiment: Antibacterial activity against multidrug resistant Staphylococcus aureus ATCC BAA-44 at >100 uM passaged for 12 days in fresh liquid media supplemented with compound followed by re-culturing for 24 hrs on agar and another 24 hrs in liquid medium; type: functional, organism-based
In short: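 After 12-day serial passage under compound, resistant culture regrown without inhibitor 24 h on agar then 24 h in liquid medium, then retested for growth inhibition; % growth inhibition averaged (±SD) from 4 replicates.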

T1 sequence (P0A6F5 whole entry, looked up): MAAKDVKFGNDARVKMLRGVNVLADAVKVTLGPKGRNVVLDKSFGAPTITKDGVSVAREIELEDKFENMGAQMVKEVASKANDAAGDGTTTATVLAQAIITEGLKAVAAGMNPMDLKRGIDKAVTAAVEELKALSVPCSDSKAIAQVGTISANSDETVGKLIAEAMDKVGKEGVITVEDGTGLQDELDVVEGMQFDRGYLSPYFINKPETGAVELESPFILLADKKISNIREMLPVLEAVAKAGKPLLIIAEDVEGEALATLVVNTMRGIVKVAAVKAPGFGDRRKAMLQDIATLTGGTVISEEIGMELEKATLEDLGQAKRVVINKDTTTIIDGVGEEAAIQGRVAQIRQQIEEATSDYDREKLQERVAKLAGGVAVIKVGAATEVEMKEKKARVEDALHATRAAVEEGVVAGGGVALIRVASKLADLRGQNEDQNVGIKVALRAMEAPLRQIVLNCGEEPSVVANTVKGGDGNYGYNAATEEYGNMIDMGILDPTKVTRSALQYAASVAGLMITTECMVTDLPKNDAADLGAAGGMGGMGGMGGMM

| SMILES | IC50 [3] [µM] | IC50 (HSP60/HSP10) [µM] | EC50 (Staphylococcus aureus [5]) [nM] | CC50 at 48 h [6] [µM] | IC50 [7] [µM] | Activity (Enterobacter cloacae) | Activity (Klebsiella pneumoniae) | Activity (Pseudomonas aeruginosa) | Activity (Acinetobacter baumannii) | other results |
| --- | --- | --- | --- | --- | --- | --- | --- | --- | --- | --- |
| O=S(=O)(Nc1ccc2oc(-c3ccc(NS(=O)(=O)c4ccc(Cl)s4)cc3)nc2c1)c1ccc(Cl)c(Cl)c1 | > 63 | 4.7 | 530 | 24 | > 100 |  |  |  |  | IC50 (E. coli GroEL/ES [1]): 5.1 µM; selectivity ratio [2]: 46; IC50 (E. coli GroEL/ES [4]): 6400 nM |
| O=[N+]([O-])c1ccc(S(=O)(=O)Nc2ccc(-c3nc4cc(NS(=O)(=O)c5ccc([N+](=O)[O-])cc5)ccc4o3)cc2)cc1 | > 63 | 51 | 7300 | 47 | > 100 | inactive | inactive | inactive | inactive |  |
| NCc1ccc(S(=O)(=O)Nc2ccc(-c3nc4cc(NS(=O)(=O)c5ccc(Cl)s5)ccc4o3)cc2)cc1 |  |  | 19000 |  |  |  |  |  |  | Activity (Staphylococcus aureus [8]): Active; IC50 (E. coli GroEL/ES [1]): 1.3 µM; Kd [9]: 36 nM; IC50 (E. coli GroEL/ES [4]): 3200 nM |
| O=S(=O)(Nc1ccc(-c2nc3cc(NS(=O)(=O)c4cccc(C(F)(F)F)c4)ccc3o2)cc1)c1cccc(C(F)(F)F)c1 | > 63 | 58 | 2000 | 24 | > 100 | inactive | inactive | inactive | inactive |  |
| O=S(=O)(Nc1ccc(-c2nc3cc(NS(=O)(=O)c4ccc(Cl)s4)ccc3o2)cc1)c1ccc(Cl)s1 | 52 | 5.9 | 4600 | 49 | > 100 |  |  |  |  |  |
| O=S(=O)(Nc1ccc(-c2nc3cc(NS(=O)(=O)c4ccc(Cl)cc4)ccc3o2)cc1)c1ccc(Cl)cc1 | > 63 |  | 3500 | 18 | > 100 | inactive | inactive | inactive | inactive |  |
| O=S(=O)(Nc1ccc2oc(-c3ccc(NS(=O)(=O)c4ccc(Cl)s4)cc3)nc2c1)c1cccc(C(F)(F)F)c1 | 43 | 5 | 1100 | 36 | > 100 |  |  |  |  | IC50 (E. coli GroEL/ES [1]): 6.7 µM |
| O=S(=O)(Nc1ccc(-c2nc3cc(NS(=O)(=O)c4ccc(Cl)s4)ccc3o2)cc1)c1cccc(C(F)(F)F)c1 | > 63 |  | 2300 | 27 | > 100 |  |  |  |  |  |
| O=c1ccc2cc(S(=O)(=O)Nc3ccc(-c4nc5cc(NS(=O)(=O)c6ccc7oc(=O)ccc7c6)ccc5o4)cc3)ccc2o1 |  |  |  |  |  | inactive | inactive | inactive | inactive |  |
| O=S(=O)(Nc1ccc2oc(-c3ccc(NS(=O)(=O)c4ccc(Cl)s4)cc3)nc2c1)c1ccc(Cl)c(C(F)(F)F)c1 | 40 | 2.4 | 2200 | 27 | > 100 |  |  |  |  |  |
| NCc1ccc(S(=O)(=O)Nc2ccc3oc(-c4ccc(NS(=O)(=O)c5ccc(Cl)s5)cc4)nc3c2)cc1 |  |  |  |  |  |  |  |  |  | IC50 (E. coli GroEL/ES [1]): 3.1 µM; Kd [9]: 150 nM |
| O=S(=O)(Nc1ccc(-c2nc3cc(NS(=O)(=O)c4cccc(O)c4)ccc3o2)cc1)c1cccc(O)c1 |  |  |  |  |  | inactive | inactive | inactive | inactive |  |
| N#Cc1cccc(S(=O)(=O)Nc2ccc(-c3nc4cc(NS(=O)(=O)c5cccc(C#N)c5)ccc4o3)cc2)c1 |  |  |  |  |  | inactive | inactive | inactive | inactive |  |
| O=[N+]([O-])c1cc(S(=O)(=O)Nc2ccc3oc(-c4ccc(NS(=O)(=O)c5ccc(Cl)s5)cc4)nc3c2)ccc1Cl | 37 | 1 | 970 | 11 | > 100 |  |  |  |  | IC50 (E. coli GroEL/ES [4]): 1000 nM |
| COc1cccc(S(=O)(=O)Nc2ccc(-c3nc4cc(NS(=O)(=O)c5cccc(OC)c5)ccc4o3)cc2)c1 |  |  |  |  |  | inactive | inactive | inactive | inactive |  |
| O=S(=O)(Nc1ccc2oc(-c3ccc(NS(=O)(=O)c4cccc5nonc45)cc3)nc2c1)c1ccc(Cl)s1 | > 63 | 11 | 4500 | 69 | 72 |  |  |  |  |  |
| O=S(=O)(Nc1ccc(-c2nc3cc(NS(=O)(=O)c4ccc(Cl)s4)ccc3o2)cc1)c1ccc(Cl)c(C(F)(F)F)c1 | > 63 | 6.1 | 2000 | 22 | > 100 |  |  |  |  | EC50 (Acinetobacter baumannii; ATCC 19606 = CIP 70.34 = JCM 6841, 24 h): 37 µM |
| O=[N+]([O-])c1cc(S(=O)(=O)Nc2ccc(-c3nc4cc(NS(=O)(=O)c5ccc(Cl)s5)ccc4o3)cc2)ccc1Cl | 34 | 2.1 | 1700 | 17 | 53 |  |  |  |  | IC50 (E. coli GroEL/ES [1]): 1.5 µM; selectivity ratio [2]: 10; IC50 (E. coli GroEL/ES [4]): 2000 nM; Activity (Staphylococcus aureus [10]): Active |
| N#Cc1ccc(S(=O)(=O)Nc2ccc(-c3nc4cc(NS(=O)(=O)c5ccc(C#N)cc5)ccc4o3)cc2)cc1 |  |  |  |  |  | inactive | inactive | inactive | inactive |  |
| CCCS(=O)(=O)Nc1ccc(-c2nc3cc(NS(=O)(=O)CCC)ccc3o2)cc1 |  |  |  |  |  | inactive | inactive | inactive | inactive |  |
